Values after ≈ are worked out from the molar mass of the structure shown.
Columns and labels:
Enterococcus faecalis = assay: Tested for minimum inhibitory concentration against Enterococcus faecalis ATCC 19433; format: functional
Outline: (§1)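 Twofold broth microdilution in Mueller-Hinton broth, inoculum approximately 10^6 cfu/mL. Plates incubated 18 h at 37 °C. MIC taken as the lowest concentration preventing visible bacterial growth.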

Pseudomonas aeruginosa = assay: Tested for minimum inhibitory concentration against Pseudomonas aeruginosa 32121; format: functional; outline: as §1
Streptococcus pyogenes = assay: Tested for minimum inhibitory concentration against Streptococcus pyogenes G-36; format: functional; outline: as §1
[1] = tested on: Staphylococcus epidermidis; assay: Tested for minimum inhibitory concentration against Staphylococcus epidermidis 56556; format: functional; outline: as §1
Staphylococcus aureus [2] = assay: Tested for minimum inhibitory concentration against Staphylococcus aureus 209P; format: functional; outline: as §1
Staphylococcus aureus [3] = assay: Tested for minimum inhibitory concentration against Staphylococcus aureus Smith; format: functional; outline: as §1
Klebsiella pneumoniae = assay: Tested for minimum inhibitory concentration against Klebsiella pneumoniae; format: functional; outline: as §1
[4] = Partition coefficient of the compound; format: ADME; details: CHCl3-0.1 M phosphate buffer (pH 7.4)
Outline: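 Shake-flask distribution between CHCl3 and 0.1 M sodium phosphate buffer pH 7.4, each phase presaturated with the other. About 1–2 mg sample dissolved in the aqueous phase and its UV maximum absorbance recorded. Equal 10 mL volumes shaken 30 min at room temperature, then left 1 h to separate. Aqueous-layer UV maximum re-read. P' calculated as a ratio of the absorbance readings.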

Escherichia coli [5] = assay: (§2) Dose required to inhibit DNA gyrase in Escherichia coli; format: functional; details: read-out: ID50 (the source's name)
Escherichia coli [6] = assay: Tested for minimum inhibitory concentration against Escherichia coli KL16; format: functional; outline: as §1
Escherichia coli [7] = assay: Tested for minimum inhibitory concentration against Escherichia coli KL-16; format: functional; outline: as §1
Proteus vulgaris = assay: Tested for minimum inhibitory concentration against Proteus vulgaris 08601; format: functional; outline: as §1
[8] = biological target: DNA gyrase (Escherichia coli) (UniProt P0AES6+P0AES4); assay: as §2; format: protein-complex assay
Escherichia coli [9] = assay: Tested for minimum inhibitory concentration against Escherichia coli NIHJ; format: functional; outline: as §1
Enterobacter cloacae = assay: Tested for minimum inhibitory concentration against Enterobacter cloacae 03400; format: functional; outline: as §1
[10] = Escherichia coli, read-out: MIC
[11] = Pseudomonas aeruginosa, read-out: MIC
[12] = Proteus vulgaris, read-out: MIC
[13] = Staphylococcus aureus, read-out: MIC
[14] = Klebsiella pneumoniae, read-out: MIC

SMILES	MIC (Enterococcus faecalis) [µg/mL]	MIC (Pseudomonas aeruginosa) [µg/mL]	MIC (Streptococcus pyogenes) [µg/mL]	MIC [1] [µg/mL]	MIC (Staphylococcus aureus [2]) [µg/mL]	MIC (Staphylococcus aureus [3])	MIC (Klebsiella pneumoniae)	MIC (Proteus vulgaris; [12]) [µg/mL]	further results
C[C@H]1CN(c2c(F)cc3c(=O)c(C(=O)O)cn(C4CC4F)c3c2F)CCN1 (stereo in doubt; 32)	0.78 (≈ 2.05 µM)	0.1 (≈ 0.262 µM)	1.56 (≈ 4.09 µM)	0.2 (≈ 0.524 µM)	0.1 (≈ 0.262 µM)	<=0.05 ug ml-1	<=0.05 ug ml-1		
CN1CCN(c2cc3c(cc2F)c(=O)c(C(=O)O)cn3C2CC2)CC1									P' [4]: 20; IC50 (Escherichia coli [5]): 0.47 µg/mL (≈ 1.36 µM); MIC (Escherichia coli [6]): 0.05 µg/mL (≈ 0.145 µM)
CN1CCN(c2cc3c(cc2F)c(=O)c(C(=O)O)cn3C2CC2F)CC1 (stereo in doubt; 27)	12.5 (≈ 34.4 µM)	0.39 (≈ 1.07 µM)	50 (≈ 138 µM)	0.78 (≈ 2.15 µM)	0.78 (≈ 2.15 µM)	0.39 µg/mL (≈ 1.07 µM)	0.2 µg/mL (≈ 0.55 µM)		MIC (Escherichia coli [7]): 0.1 µg/mL (≈ 0.275 µM); MIC (Proteus vulgaris): 0.1 µg/mL (≈ 0.275 µM)
CN1CCN(c2cc3c(cc2F)c(=O)c(C(=O)O)cn3C2CC2F)CC1 (stereo in doubt; 26)									ID50 [8]: 0.31 µg/mL (≈ 0.853 µM)
CN1CCN(c2cc3c(cc2F)c(=O)c(C(=O)O)cn3[C@@H]2C[C@@H]2F)CC1 (stereo in doubt; 38)									ID50 [8]: 0.18 µg/mL (≈ 0.495 µM)
O=C(O)c1cn(C2CC2)c2cc(N3CCNCC3)c(F)cc2c1=O [CIPROFLOXACIN]								≤ 0.05	ID50 [8]: 0.13 µg/mL (≈ 0.392 µM); MIC (Enterococcus faecalis; Enterococcus faecalis, ATCC 19433, read-out: MIC): 0.78 µg/mL (≈ 2.35 µM); MIC (Escherichia coli [7]; [10]): 0.025 µg/mL (≈ 0.0754 µM); MIC (Escherichia coli [9]): ≤ 0.05 µg/mL; MIC (Pseudomonas aeruginosa; [11]): ≤ 0.05 µg/mL; MIC ([1]; Staphylococcus epidermidis, read-out: MIC): 0.2 µg/mL (≈ 0.604 µM); MIC (Staphylococcus aureus [2]; [13]): 0.1 µg/mL (≈ 0.302 µM); MIC (Staphylococcus aureus [3]; [13]): ≤ 0.05 µg/mL; MIC (Klebsiella pneumoniae; [14]): ≤ 0.05 µg/mL
CN1CCN(c2c(F)cc3c(=O)c(C(=O)O)cn(C4CC4F)c3c2F)CC1 (stereo in doubt; 30)	0.78 (≈ 2.05 µM)	0.1 (≈ 0.262 µM)	3.13 (≈ 8.21 µM)	0.2 (≈ 0.524 µM)	0.1 (≈ 0.262 µM)	<=0.05 ug ml-1	<=0.05 ug ml-1		
O=C(O)c1cn(C2CC2F)c2cc(N3CCNCC3)c(F)cc2c1=O (stereo in doubt; 24)	1.56 (≈ 4.47 µM)		1.56 (≈ 4.47 µM)	0.2 (≈ 0.573 µM)	0.1 (≈ 0.286 µM)	0.1 µg/mL (≈ 0.286 µM)		≤ 0.05	P' [4]: 0.16; MIC (Enterobacter cloacae): ≤ 0.05 µg/mL; MIC (Escherichia coli [9]; [10]): ≤ 0.05 µg/mL; MIC (Pseudomonas aeruginosa; [11]): ≤ 0.05 µg/mL; MIC (Klebsiella pneumoniae; [14]): ≤ 0.05 µg/mL
CN1CCN(c2nc3c(cc2F)c(=O)c(C(=O)O)cn3C2CC2F)CC1 (stereo in doubt; 36)	1.56 (≈ 4.28 µM)	0.2 (≈ 0.549 µM)	6.25 (≈ 17.2 µM)	0.39 (≈ 1.07 µM)	0.39 (≈ 1.07 µM)	0.2 µg/mL (≈ 0.549 µM)	0.2 µg/mL (≈ 0.549 µM)		MIC (Proteus vulgaris): 0.2 µg/mL (≈ 0.549 µM)
CN1CCN(c2nc3c(cc2F)c(=O)c(C(=O)O)cn3C2CC2F)CC1 (stereo in doubt; 37)	25 (≈ 68.6 µM)	0.78 (≈ 2.14 µM)	25 (≈ 68.6 µM)	1.56 (≈ 4.28 µM)	1.56 (≈ 4.28 µM)	0.78 µg/mL (≈ 2.14 µM)		0.2 (≈ 0.549 µM)	MIC (Enterobacter cloacae): ≤ 0.05 µg/mL; MIC (Escherichia coli [9]; [10]): ≤ 0.05 µg/mL; MIC (Klebsiella pneumoniae; [14]): 0.2 µg/mL (≈ 0.549 µM)
O=C(O)c1cn(C2CC2F)c2c(F)c(N3CCNCC3)c(F)cc2c1=O (stereo in doubt; 29)	25 (≈ 68.1 µM)	0.39 (≈ 1.06 µM)	50 (≈ 136 µM)	3.13 (≈ 8.52 µM)	1.56 (≈ 4.25 µM)	0.78 µg/mL (≈ 2.12 µM)	0.2 µg/mL (≈ 0.544 µM)	≤ 0.05	MIC (Enterobacter cloacae): ≤ 0.05 µg/mL; MIC (Escherichia coli [9]; [10]): 0.1 µg/mL (≈ 0.272 µM)

Source: ChEMBL document CHEMBL1127078, “Fluorocyclopropyl quinolones. 1. Synthesis and structure-activity relationships of 1-(2-fluorocyclopropyl)-3-pyridonecarboxylic acid antibacterial agents” (J Med Chem, 1993)
